Compounds with a hit are over-represented: about 2.3% of the library has one in this group of screens.
EWS-Fli inh: EWS/Fli-driven NR0B1 reporter inhibitors, primary screen, A673 cells, NR0B1 luciferase, luminescence, MLPCN library. inhibition, % at 12.6 µM. hit rate 0.67% among 350,000. viability-normalised. AID 651661, 2012;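 active = mean inhibition of at least 50% after viability correction, with every replicate also passing that limit; inconclusive = mean reaches 50% but only one of two replicates passes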;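 note: firefly luciferase signal divided by Alamar Blue viability fluorescence both relative to DMSO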
PGC1a acetyl inh: inhibitors of PGC1a acetylation signal, primary screen, cell-based, U2OS, AlphaScreen, inhibitor mode. AlphaScreen anti-acetyl-lysine; with virally co-expressed GCN5 acetyltransferase. inhibition, % at 15.6 µM. hit rate 0.17% among 350,000. AID 651687, 2012;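 active = every replicate shows inhibition of at least 40%; inconclusive = mean inhibition at least 40% but some replicate below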;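 note: 0% = neutral control wells and 100% = positive control wells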
PAX8 reporter: inhibitors of PAX8-driven TPO luciferase reporter, primary screen, RMG-I cells, single concentration. SteadyGlo, 24 h. inhibition, % at 12.6 µM. hit rate 1.2% among 360,000. AID 652154, 2013;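 active = mean replicate inhibition at least 60% with every replicate also reaching 60%; inconclusive = only one of the two criteria is met; inactive = mean below 60% and not all replicates reaching 60%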;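 note: luciferase light reporting Pax8 driven TPO promoter activity; plate controls were median of neutral control wells for no effect and mitoxantrone controls for full effect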
HIV Env fusion: inhibitors of HIV-1 Env-driven cell-cell fusion, primary screen, HeLa-JRFL effector, CEM21 target cells, luciferase | hit rate 1.1% among 360,000 | inhibition, % at 12.3 µM;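 active = mean replicate inhibition score of at least 50 and every replicate individually at or above 50; inconclusive = only one of the two criteria met; inactive = mean below 50 and not all replicates reaching 50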;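 note: 0% = plate neutral controls and 100% = maraviroc near 300 nM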
CFTR F508del cor: F508del CFTR correction, initial screen, CFBE line, single point. CFBE cells, YFP halide quenching; stimulated with forskolin plus potentiator P3; % fluorescence drop versus neutral controls. activity (quench increase), % at 7.58 µM. hit rate 0.36% among 350,000. AID 720511, 2013;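 active = mean added fluorescence quench of at least 8% versus neutral control, with both replicates also reaching 8%; inconclusive = only one of the mean or replicate conditions met; inactive = mean below 8% and not both replicates reaching 8%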;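 note: cells transiently co-express mutant CFTR-F508del with the halide-sensitive YFP; corrector assay measuring rescue of mutant channel to the surface after 24 h compound exposure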
FN deposition inh: inhibitors of fibronectin matrix deposition, primary screen, AH1F cells, Alexa488-fibronectin fluorescence, plate reader; hit rate 0.086% among 350,000; inhibition, % at 12.6 µM; AH1F fibroblasts, overnight;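 active = mean inhibition across replicates of 30% or more, regardless of how many single replicates reach that level; inconclusive = mean under 30% yet at least half of replicates reach 30%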;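 note: positive control wells lacked labelled fibronectin entirely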
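Material: AH1F fibroblast monolayer depositing Alexa488-labelled fibronectin into matrix | Input: 10000 AH1F cells/well | Medium: DMEM plus 2% serum, read in PBS | Reagent: Alexa488-fibronectin, 24 nM final in well | Compound dosing: One dose per compound, pinned | Schedule: 1 h adhesion, overnight exposure | Measured by: Fluorescence at 485 nm excitation, 525 nm emission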
* hit, by the source's call; u = inconclusive; x = no result shown; [ ] = another dose, or the depositor's remark.

SMILES	EWS-Fli inh	PGC1a acetyl inh	PAX8 reporter	HIV Env fusion	CFTR F508del cor	FN deposition inh
Cc1ccc(S(=O)(=O)N2CCOCC2)cc1NC(=O)COC(=O)c1ccc(Cl)nc1	2	4	2	x	10*	-1
N#Cc1ccc(-c2nc3c4ccccc4ccn3c2Cc2ccsc2)cc1	-16	x	7	-8	1	4
Nc1nonc1-c1nc2ccccc2n1CC(=O)Nc1ccccc1	24	0	21	14	4	-1
O=C(C[C@@H]1C[C@@H]2c3cc(NC(=O)Nc4ccc(C(F)(F)F)cc4)ccc3O[C@@H]2[C@H](CO)O1)NCCc1ccccc1	5	-14	-10	17[16.7 µM]	0	-13
N#C/C(=C\c1ccc(O)cc1)C(=O)NCc1ccccc1	10	11	-4	-12	1	-3
Cc1ccc(-c2ccc(=O)n(CCC(=O)N3CCN(c4ccccc4)CC3)n2)cc1	-3	-4	63*	5	0	0
Cc1ccc(OCC(=O)Nc2ccc3c(c2)ncn3C)cc1	-3	8	6	x	22*	-1
O=C(Nc1cccc(S(=O)(=O)N2CCCCC2)c1)c1ccc([N+](=O)[O-])o1	42	-226	76*	-121	-13	4
C[C@H](CO)N1C[C@H](C)[C@H](CN(C)S(=O)(=O)c2cccs2)Oc2ccc(NC(=O)Cc3ccccc3)cc2CC1=O	3	11	2	96*[16.7 µM]	-1	x
O=C(C1CCCCC1)N1CC2(C1)[C@H](c1ccccc1)[C@H](CO)N2Cc1nccs1	-2	0	x	x	2	-3
Cc1ccc(NC(=O)c2c(C(F)(F)F)nn(C)c2SCc2cccc(C(F)(F)F)c2)cc1C	x	x	-44	87*	x	-9
O=C(NCc1ccccc1)C(c1ccccc1)N(Cc1ccccc1)C(=O)Cc1ccccc1 (stereo unspecified)	71*	x	79*	-3[16.7 µM]	-7	x
N=c1sccn1CC(=O)Nc1cccc(S(N)(=O)=O)c1	7	4	8	-19	2	-9
O=C(Nc1ccccc1)N1N=C(c2ccc(F)cc2)CC1c1ccc(F)cc1 (stereo unspecified)	-11	x	82*	x	-2	2
C[C@@H]1CN([C@@H](C)CO)C(=O)c2cc(NC(=O)CCCN(C)C)ccc2O[C@H]1CN(C)Cc1ccc2c(c1)OCO2	-2	0	13	x	1	x
CC(=O)Nc1ccc2c(c1)CC(=O)N(C)C[C@H](C)[C@@H](CN(C)S(C)(=O)=O)O2	x	x	x	x	x	-22
Clc1ccc(SCc2csc(N3CCOCC3)n2)cc1	-59	x	-19	-13	-1	-8
CC(C)CC#Cc1ccc2c(c1)O[C@@H](CN(C)C(=O)c1cnccn1)[C@@H](C)CN([C@H](C)CO)S2(=O)=O	5	-7	6	x	-2	x
Cc1ccc(COc2ccccc2-c2cc(C(=O)N/N=C/c3cccnc3)[nH]n2)cc1	58*	x	17	-190	9.7*	10
COc1ccc(CC(=O)NCc2ccc(-n3cccc3)cc2)cc1OC	60*	-20	27	-275	11*	6
O=C(NCc1ccncc1)c1cccc(S(=O)(=O)NCc2ccccc2)c1	-1	1	3	17	-1	x
C[C@@H]1CN([C@@H](C)CO)C(=O)Cc2cc(NC(=O)Nc3ccc(C(F)(F)F)cc3)ccc2O[C@@H]1CN(C)C(=O)Nc1ccc2c(c1)OCO2	68*	-17	u	-91[16.7 µM]	1	x
C[C@@H]1CCCCO[C@@H](CN(C)Cc2ccc(C(=O)Nc3ccccc3N)cc2)[C@@H](C)CN([C@H](C)CO)C(=O)c2cc(NC(=O)Cc3ccccc3)ccc2O1	31	10	6	x	-1	x
CCN(CC(=O)Nc1c(F)cccc1F)C(=O)c1cc([N+](=O)[O-])ccc1N1CCCCC1	5	18	80*	11	-3	5
COc1ccccc1C(=O)N/C(=C/c1ccc(Br)cc1)C(=O)N1CCCC1	11	5	9	36	1	32*

Screens as filed in PubChem BioAssay.
